Rows were chosen to be rich in hits. Some 6.7% of all compounds tested hit in one or more screens of this group.
PREPL inh = inhibits the human prolyl oligopeptidase-like enzyme | 320,000 tested, 0.68% active | inhibition, % at 5.96 µM | recombinant PREPL, fluorescence polarization activity-based probe | Q4J6C6 | AID 2751; in the data active means inhibition above about 43%
Target sequence (Q4J6C6 whole entry, looked up): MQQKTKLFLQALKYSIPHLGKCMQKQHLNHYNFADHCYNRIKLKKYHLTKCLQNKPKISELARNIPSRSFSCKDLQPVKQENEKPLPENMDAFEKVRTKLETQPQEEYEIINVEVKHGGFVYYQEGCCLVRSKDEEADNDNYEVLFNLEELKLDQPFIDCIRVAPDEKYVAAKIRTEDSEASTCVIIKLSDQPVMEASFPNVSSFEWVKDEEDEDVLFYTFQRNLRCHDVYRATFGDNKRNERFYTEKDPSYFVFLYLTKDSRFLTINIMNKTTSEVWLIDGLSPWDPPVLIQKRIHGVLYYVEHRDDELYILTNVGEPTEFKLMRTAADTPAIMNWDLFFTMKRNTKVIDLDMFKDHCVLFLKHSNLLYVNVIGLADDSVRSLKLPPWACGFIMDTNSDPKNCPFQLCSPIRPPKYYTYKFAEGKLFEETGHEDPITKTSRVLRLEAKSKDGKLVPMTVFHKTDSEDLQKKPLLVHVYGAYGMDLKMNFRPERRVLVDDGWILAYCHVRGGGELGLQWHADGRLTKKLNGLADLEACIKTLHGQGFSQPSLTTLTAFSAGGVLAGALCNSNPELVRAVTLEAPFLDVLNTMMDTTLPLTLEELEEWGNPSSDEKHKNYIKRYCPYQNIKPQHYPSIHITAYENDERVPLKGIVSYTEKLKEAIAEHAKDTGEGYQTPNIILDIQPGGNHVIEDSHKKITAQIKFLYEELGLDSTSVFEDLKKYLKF
GRIN3A LBD mod = NR3A (human) ligand-binding domain modulation | Tm shift relative to glycine control, % at 25 µM | AID 1259313 | 340,000 tested, 2.5% active | NR3A LBD differential scanning fluorimetry, Tm shift; 0% = protein alone, 100% = glycine-bound protein;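 active means melting temperature shift of at least 10% of the positive control shift, at one fixed dose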
T cruzi inh = blocks replication of Trypanosoma cruzi. T. cruzi beta-gal in NIH3T3, luminescence, 90 h. inhibition, % (test concentration not listed). 300,000 tested, 1.4% active;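 active means mean inhibition across valid replicates above about 55%, limit read from the data; inconclusive means mean below that limit but half or more replicates reach it; inactive means mean below it, under half of replicates reach it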;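 further: signal also drops with host cell toxicity which is not excluded here; higher percent means less beta-gal luminescence so fewer parasites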
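Material: NIH/3T3 host cells with β-galactosidase reporter T. cruzi; Input: 5,000 host fibroblasts per well; Medium: DMEM, 2% fetal bovine serum; Compound: 50 nL DMSO compound solution per well; Schedule: 3 h host attachment, then at least 90 h co-culture; Detection: luminescent β-galactosidase signal after 60 min lysis.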
CSC inhib = blocks cancer stem cells; AID 2717; 300,000 tested, 1.1% active; inhibition, % at 7.5 µM; cancer stem cell-like cells viability, luminescence; in the data active means inhibition above about 75%; inconclusive means no clear call, values can overlap the other calls; tested in HMLE shEcad cells
Beta cell apopt = beta cell apoptosis inhibition; INS-1E cytokine-induced death, ATP luminescence, 48 h; percent of positive-control rescue, neutral wells zero; protection from apoptosis, % (test concentration not listed); 300,000 tested, 0.8% active;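 active means Every replicate reaches about 75%, or at least half do and their mean reaches it too, limit read from the data; inconclusive means At least half of replicates reach the limit but their mean does not; inactive means Under half of replicates reach the limit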;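 further: higher means more ATP so stronger rescue from cytokine killing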
CHOP inh = CHOP inhibition in unfolded protein response; 220,000 tested, 3.8% active; inhibition, % at 10 µM; CHO-K1 CHOP-promoter luciferase, tunicamycin-induced, 15-18 h;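 active means compounds that reduced the stress-induced luciferase reporter signal by more than about 70% of percent inhibition, limit read from the data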
A number is an active result; 0 = inactive; ? = inconclusive; - = no result given.

SMILES	PREPL inh	GRIN3A LBD mod	T cruzi inh	CSC inhib	Beta cell apopt	CHOP inh
CC(=O)Nc1ccc(S(=O)(=O)NCCC(=O)N2CCC(Cc3ccccc3)CC2)cc1	0	0	-	-	0	-
CC(C)(C)c1ccc(NC(=O)CNC2CCCc3ccccc32)cc1 (configuration not stated)	0	0	?	0	0	91
O=c1cc(CNc2cc(C(F)(F)F)cc(C(F)(F)F)c2)nc2sccn12	0	0	0	81	0	0
NS(=O)(=O)c1ccc(CCNC(=S)NC(=O)c2ccccc2Br)cc1	0	0	-	0	0	-
O=C1COc2ccc(-c3csc(NCCc4ccccc4)n3)cc2N1	51	0	0	0	0	0
COc1ccc(N(C(=O)CNC(=O)c2ccco2)C(C(=O)NCC2CCCO2)c2ccccc2)cc1 (configuration not stated)	0	0	0	0	0	-
CCO[C@H]1OC(C(N)=O)=C[C@@H](C2CC2)[C@@H]1CCCO	0	0	0	0	0	-
Cc1nc(-n2[nH]c3c(c2=O)CCCC3)[nH]c(=O)c1Cc1ccccc1	0	0	69.4	0	0	0
Cc1cc(C(=O)CSc2nc3ccccc3c(=O)n2C)c(C)n1CC1CCCO1 (configuration not stated)	-	-	0	-	-	74
CCN1CCN(Cc2ccc(NC(=O)c3cc(NC(=O)C(=O)c4c[nH]c5ccccc45)cc(OC)c3)cc2C(F)(F)F)CC1	0	0	?	0	98	0
COc1cccc2sc(=NC(=O)CS(=O)(=O)c3ccc(F)cc3)n(C)c12	0	0	55	0	-	-
Cc1cc(C)c(C)c(S(=O)(=O)N2CCC(C(=O)Nc3ccc(S(=O)(=O)N4CCOCC4)cc3)CC2)c1C	0	18.6	0	-	0	-
COc1ccccc1OS(=O)(=O)c1ccc(NC(C)=O)cc1	0	0	0	0	0	0
O=C(COc1ccc(C(=O)c2ccccc2)cc1)Nc1cccnc1	0	0	0	0	0	-
CCOC(=O)C(Cc1cc(N)c(Oc2ccc(OC)cc2)c(N)c1)NC(C)=O (configuration not stated)	-	0	-	-	-	-
Cc1cc(C)c2nc(N(CCCN(C)C)C(=O)c3ccc(S(=O)(=O)N4CC(C)OC(C)C4)cc3)sc2c1 (configuration not stated)	0	0	59.5	0	-	-
CN1CCN(S(=O)(=O)c2ccc(NC(=O)Nc3cccc(Cl)c3)cc2)CC1	0	14.2	0	-	0	0
Cc1ccnc(NCc2ccc(Br)cc2)c1	0	0	0	0	0	-
COc1ccc(S(=O)(=O)N2CCCC2CNC(=O)C(=O)NC2CCCCCC2)cc1 (configuration not stated)	0	17	0	0	-	-
Cc1ccc(S(=O)(=O)c2c(C)nn(C(C)(C)C)c2OC(=O)CC(C)C)cc1	0	0	0	0	0	80.4
COc1cc(C(=O)NCC(c2cccnc2)N2CCN(c3ccc(F)cc3)CC2)cc(OC)c1OC (configuration not stated)	0	0	71	0	0	0
O=C(Nc1ccc2ccccc2c1)c1cccc(F)c1	0	20	0	0	0	0
O=C(/C=C/c1ccccc1Cl)NCCc1ccc(F)cc1	0	13.7	0	0	0	0
Cc1ccc(C)n1-c1ccc(-c2ccnc(N)n2)cc1	-	0	-	-	-	0
Cc1cc(C)c2sc(N(CCCN(C)C)C(=O)c3ccc(S(=O)(=O)N4CCCc5ccccc54)cc3)nc2c1	0	0	60.0	100.9	-	-
SMILES	PREPL inh	GRIN3A LBD mod	T cruzi inh	CSC inhib	Beta cell apopt	CHOP inh
Cc1ccc(C(C)C)c(OCc2ccc(C(=O)N/N=C/c3ccc(O)c(O)c3)cc2)c1	0	34	0	109	0	84
COc1cc(/C=N/NC(=O)c2ccc(COc3cc(C)ccc3C(C)C)cc2)cc(OC)c1O	0	21	0	0	0	0
CCOc1ccc(/C=C/C(=O)c2cc(Br)ccc(=O)c2O)cc1	0	0	-	0	0	91
N#CC1=C(N)NC(SCC(=O)Nc2ccc(Br)cc2)=C(C#N)C12CCCCC2	0	31	0	0	0	73
COc1ccccc1N(Cc1ccccc1)S(=O)(=O)c1cccc(C(=O)Nc2ccccn2)c1	0	0	0	0	0	-
CC(C)(C)OC(=O)NCc1ccc(NC(=O)c2nc[nH]c2C(=O)NCCN(CCNC(=O)c2[nH]cnc2C(=O)Nc2ccc(CNC(=O)OC(C)(C)C)cc2)CCNC(=O)c2[nH]cnc2C(=O)Nc2ccc(CNC(=O)OC(C)(C)C)cc2)cc1	0	11	-	0	0	-
CC(C)CN(C(=O)COC(=O)c1ccccc1SCC(=O)N1CCCC1)C1CCS(=O)(=O)C1 (configuration not stated)	-	0	-	-	-	-
Cc1cc(Cn2nc(C(=O)NCC3CC3)cc2-c2ccccc2)on1	0	0	0	0	0	-
C#CCN(Cc1ccccc1)S(=O)(=O)C=C	0	0	-	0	0	-
COc1ccc(-c2noc(-c3cccnc3)n2)cc1OC	0	0	0	0	0	0
O=C(CN1c2ccccc2Sc2ccccc21)NNC(=O)Nc1ccc(Cl)c(Cl)c1	0	15.8	0	101.4	-	0
CCOc1ccccc1NC(=O)COC(=O)c1c(CC)noc1C	-	0	-	-	-	-
Cc1ccc(NC(=O)CCC(=O)OCC(=O)c2ccc(-c3ccccc3)cc2)cc1	0	0	0	0	0	85
COc1cc2c(cc1CNC[C@H]1O[C@@H](n3cnc4c(N)ncnc43)[C@H](O)[C@@H]1O)OCO2	0	0	-	-	0	-
COc1cccc(/C=N/N(C)C2=NS(=O)(=O)c3ccccc32)c1O	0	0	0	0	0	-
C#CCOCCOCCOCCNc1nc(N2CCOCC2)nc(N2CCN(C(=O)CCCCCCCCCCNC(=O)[C@H](CO)n3cc(CCCCCN)nn3)CC2)n1	0	0	-	0	0	-
Cc1cc(C)nc(Nc2ccc(N3CCOCC3)cc2)n1	0	0	0	0	0	0
COc1ccc(Br)cc1C(C[N+](=O)[O-])c1c(N)n(C)c(=O)n(C)c1=O (configuration not stated)	0	0	0	83	0	0
Cc1ccc(N2C(=O)C(Cl)=C(N3CCN(C)CC3)C2=O)c(C)c1	0	0	0	0	0	0
Cc1ccc(NC(=O)Cc2csc(-c3ccccc3)n2)cc1F	0	0	0	0	0	0
O=C(NCc1csc2ccccc12)Nc1cc(Cl)cc(Cl)c1	0	21	0	0	0	86
Cc1ccc(Nc2nc(-c3ccc(F)cc3)cs2)nc1	-	0	0	-	-	-
CC1=NN(c2ccccc2)C(=O)/C1=C/C=C/C=C/N(C)C	0	0	0	0	0	0
CCOC(=O)C1CCN(C(=O)c2cc(S(=O)(=O)N3CCc4ccccc43)ccc2OC)CC1	0	0	0	0	0	-
O=C(/C=C/c1ccccc1)Nc1ccc(C(=O)N2CCCCC2)cc1	0	0	0	0	0	0
Cc1nn(-c2ccccc2)c(Cl)c1C(=O)N1CCN(c2ncnc3c2cnn3-c2ccccc2)CC1	0	0	0	0	0	92
COc1ccc(-n2c(C)nc3c(cnn3-c3ccc(Cl)cc3)c2=O)cc1	0	0	0	0	0	83
CC(C)N1C(=O)C(Cc2nc3ccccc3c(=O)n2-c2ccccc2)c2ccccc21 (configuration not stated)	0	0	0	0	0	0

Screening data (PubChem BioAssay)
